This is an account of results in publication PMC11865470 (Communications Biology, 2025).

Common to all, as to type: cell-based
One test concerns the target NaV1.4 (Homo sapiens, UniProt P35499). The test is described as follows: whole-cell patch-clamp, off-target channel, 10 μM compound. The note with it: for sensitivity of channel to compound: vs 0.1% DMSO. In short, it runs like this: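 NaV channels, transiently transfected HEK293T cells, whole-cell, 16–24 h after seeding. Pipette (mM): 140 CsF, 1 EGTA, 10 NaCl, 10 HEPES, pH 7.4. Bath (mM): 140 NaCl, 5 KCl, 2 CaCl2, 1 MgCl2, 10 glucose, 10 HEPES, pH 7.4. Bath with 0.1% DMSO applied before 10 μM test compound. Inhibition ratios compared by unpaired t-test, n = 5.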

The target in test [1] is T1, mOtop1 channels co-expressed in HEK293 cells (Mus musculus, UniProt Q80VM9).
T1 sequence (Q80VM9 1-600): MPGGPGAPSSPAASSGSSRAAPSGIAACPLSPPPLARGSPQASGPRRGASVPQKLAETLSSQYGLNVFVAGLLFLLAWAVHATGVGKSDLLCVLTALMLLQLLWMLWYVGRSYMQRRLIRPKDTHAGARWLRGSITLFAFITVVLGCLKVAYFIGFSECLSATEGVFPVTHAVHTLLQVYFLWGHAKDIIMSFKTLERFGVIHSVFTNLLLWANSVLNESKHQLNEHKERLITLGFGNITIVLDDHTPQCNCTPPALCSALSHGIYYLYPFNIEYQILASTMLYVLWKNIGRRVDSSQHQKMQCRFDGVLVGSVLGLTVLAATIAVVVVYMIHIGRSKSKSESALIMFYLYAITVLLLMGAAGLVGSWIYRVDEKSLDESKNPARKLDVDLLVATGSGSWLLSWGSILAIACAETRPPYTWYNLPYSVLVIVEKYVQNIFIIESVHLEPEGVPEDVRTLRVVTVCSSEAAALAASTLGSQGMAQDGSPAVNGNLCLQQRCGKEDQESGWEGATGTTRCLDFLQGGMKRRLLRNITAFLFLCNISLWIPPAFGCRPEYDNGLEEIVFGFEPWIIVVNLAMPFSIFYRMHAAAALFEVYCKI
The test is described as follows: live cell intracellular pH imaging. The note with it: 10 μM; for effect on intracellular pH changes mediated by mOtop1, acidification: extracellular pH 6.0/5.0; for effect on intracellular pH changes mediated by mOtop1, alkalinization: extracellular pH 8.5. In short, it runs like this: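 HEK293 cells were electroporated (180 V, 25 ms) with pHmScarlet-mTurquise2, with or without mOtop1, and imaged 24 h later. Cells sat in pH 7.4 solution (mM: 140 KCl, 10 NaCl, 1 MgCl2, 20 HEPES), then were shifted to pH 8.5 (Tris), 6.0 (MES) or 5.0 (HomoPIPES). Test compound was 10 μM in the stimulus solution, with acetic acid pH 5.0 as positive control. FpHmScarlet/FmTurquise2 ratio read every 2 s.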

The target in another test is T2, mouse Otop2 (mOtop2) (Mus musculus, UniProt Q80SX5).
T2 sequence (Q80SX5 1-563): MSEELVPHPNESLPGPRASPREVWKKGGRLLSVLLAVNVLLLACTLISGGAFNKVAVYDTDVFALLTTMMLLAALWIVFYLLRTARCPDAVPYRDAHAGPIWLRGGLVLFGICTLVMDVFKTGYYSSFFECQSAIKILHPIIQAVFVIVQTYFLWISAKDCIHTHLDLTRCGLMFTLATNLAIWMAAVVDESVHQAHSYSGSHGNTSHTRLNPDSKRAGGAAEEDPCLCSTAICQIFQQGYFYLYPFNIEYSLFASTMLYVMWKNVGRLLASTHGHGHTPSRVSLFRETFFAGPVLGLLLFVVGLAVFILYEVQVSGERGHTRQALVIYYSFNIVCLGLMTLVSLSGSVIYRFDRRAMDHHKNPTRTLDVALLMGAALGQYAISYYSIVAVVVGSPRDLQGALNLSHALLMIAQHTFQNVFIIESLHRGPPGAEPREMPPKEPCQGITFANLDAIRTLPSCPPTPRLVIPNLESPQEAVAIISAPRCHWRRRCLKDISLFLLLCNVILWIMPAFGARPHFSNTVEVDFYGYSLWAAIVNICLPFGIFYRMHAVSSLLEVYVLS
Briefly: whole-cell patch-clamp, pH 5.5-evoked currents. The note with it: 10 μM. In short, it runs like this: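 Channel plasmid (2.5 μg) was co-transfected with EGFP plasmid (0.5 μg) using Lipofectamine 2000 into PAC-knockout HEK293T cells. Whole-cell recording 16–24 h after seeding, with Cs-aspartate pipette solution (pH 7.3). Currents evoked by pH 5.5 bath (160 mM NMDG-Cl, 2 mM CaCl2, 10 mM MES); test compound 10 μM.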
(In general: Patch clamp records ionic current or voltage across a cell membrane.)

The target in a further test is T3, KV3.1 (Mus musculus, UniProt P15388).
T3 sequence (P15388 1-585 isoform P15388-3): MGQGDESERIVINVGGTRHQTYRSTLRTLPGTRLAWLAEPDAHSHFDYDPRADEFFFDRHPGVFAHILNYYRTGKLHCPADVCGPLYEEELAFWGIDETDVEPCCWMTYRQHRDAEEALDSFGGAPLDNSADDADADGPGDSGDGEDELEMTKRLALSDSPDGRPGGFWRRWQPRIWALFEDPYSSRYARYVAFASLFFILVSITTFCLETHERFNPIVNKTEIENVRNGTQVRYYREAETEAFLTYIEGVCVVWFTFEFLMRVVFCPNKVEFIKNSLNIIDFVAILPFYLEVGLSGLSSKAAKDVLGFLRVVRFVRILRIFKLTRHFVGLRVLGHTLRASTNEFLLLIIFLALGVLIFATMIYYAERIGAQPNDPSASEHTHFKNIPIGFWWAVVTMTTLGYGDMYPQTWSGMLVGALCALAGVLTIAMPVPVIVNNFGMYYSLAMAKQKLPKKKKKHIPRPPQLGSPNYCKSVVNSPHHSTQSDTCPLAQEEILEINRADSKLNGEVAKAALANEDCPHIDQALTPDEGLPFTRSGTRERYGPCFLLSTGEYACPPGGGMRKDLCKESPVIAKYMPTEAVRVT
Briefly: whole-cell patch-clamp, off-target channel, 10 μM compound. The note with it: for sensitivity of channel to compound: vs 0.1% DMSO. In short, it runs like this:
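KV channels in transiently transfected HEK293T cells, whole-cell. Pipette (mM): 140 KCl, 2.5 MgCl2, 11 EGTA, 10 HEPES, pH 7.4. Bath (mM): 145 NaCl, 2.8 KCl, 2 CaCl2, 1 MgCl2, 10 glucose, 10 HEPES, pH 7.4. 0.1% DMSO bath applied, then 10 μM test compound. DMSO vs compound inhibition ratio compared by unpaired t-test, n = 5.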

“Also recorded” adds a separate entry of the source.

Sequence of NaV1.4 (P35499 whole entry): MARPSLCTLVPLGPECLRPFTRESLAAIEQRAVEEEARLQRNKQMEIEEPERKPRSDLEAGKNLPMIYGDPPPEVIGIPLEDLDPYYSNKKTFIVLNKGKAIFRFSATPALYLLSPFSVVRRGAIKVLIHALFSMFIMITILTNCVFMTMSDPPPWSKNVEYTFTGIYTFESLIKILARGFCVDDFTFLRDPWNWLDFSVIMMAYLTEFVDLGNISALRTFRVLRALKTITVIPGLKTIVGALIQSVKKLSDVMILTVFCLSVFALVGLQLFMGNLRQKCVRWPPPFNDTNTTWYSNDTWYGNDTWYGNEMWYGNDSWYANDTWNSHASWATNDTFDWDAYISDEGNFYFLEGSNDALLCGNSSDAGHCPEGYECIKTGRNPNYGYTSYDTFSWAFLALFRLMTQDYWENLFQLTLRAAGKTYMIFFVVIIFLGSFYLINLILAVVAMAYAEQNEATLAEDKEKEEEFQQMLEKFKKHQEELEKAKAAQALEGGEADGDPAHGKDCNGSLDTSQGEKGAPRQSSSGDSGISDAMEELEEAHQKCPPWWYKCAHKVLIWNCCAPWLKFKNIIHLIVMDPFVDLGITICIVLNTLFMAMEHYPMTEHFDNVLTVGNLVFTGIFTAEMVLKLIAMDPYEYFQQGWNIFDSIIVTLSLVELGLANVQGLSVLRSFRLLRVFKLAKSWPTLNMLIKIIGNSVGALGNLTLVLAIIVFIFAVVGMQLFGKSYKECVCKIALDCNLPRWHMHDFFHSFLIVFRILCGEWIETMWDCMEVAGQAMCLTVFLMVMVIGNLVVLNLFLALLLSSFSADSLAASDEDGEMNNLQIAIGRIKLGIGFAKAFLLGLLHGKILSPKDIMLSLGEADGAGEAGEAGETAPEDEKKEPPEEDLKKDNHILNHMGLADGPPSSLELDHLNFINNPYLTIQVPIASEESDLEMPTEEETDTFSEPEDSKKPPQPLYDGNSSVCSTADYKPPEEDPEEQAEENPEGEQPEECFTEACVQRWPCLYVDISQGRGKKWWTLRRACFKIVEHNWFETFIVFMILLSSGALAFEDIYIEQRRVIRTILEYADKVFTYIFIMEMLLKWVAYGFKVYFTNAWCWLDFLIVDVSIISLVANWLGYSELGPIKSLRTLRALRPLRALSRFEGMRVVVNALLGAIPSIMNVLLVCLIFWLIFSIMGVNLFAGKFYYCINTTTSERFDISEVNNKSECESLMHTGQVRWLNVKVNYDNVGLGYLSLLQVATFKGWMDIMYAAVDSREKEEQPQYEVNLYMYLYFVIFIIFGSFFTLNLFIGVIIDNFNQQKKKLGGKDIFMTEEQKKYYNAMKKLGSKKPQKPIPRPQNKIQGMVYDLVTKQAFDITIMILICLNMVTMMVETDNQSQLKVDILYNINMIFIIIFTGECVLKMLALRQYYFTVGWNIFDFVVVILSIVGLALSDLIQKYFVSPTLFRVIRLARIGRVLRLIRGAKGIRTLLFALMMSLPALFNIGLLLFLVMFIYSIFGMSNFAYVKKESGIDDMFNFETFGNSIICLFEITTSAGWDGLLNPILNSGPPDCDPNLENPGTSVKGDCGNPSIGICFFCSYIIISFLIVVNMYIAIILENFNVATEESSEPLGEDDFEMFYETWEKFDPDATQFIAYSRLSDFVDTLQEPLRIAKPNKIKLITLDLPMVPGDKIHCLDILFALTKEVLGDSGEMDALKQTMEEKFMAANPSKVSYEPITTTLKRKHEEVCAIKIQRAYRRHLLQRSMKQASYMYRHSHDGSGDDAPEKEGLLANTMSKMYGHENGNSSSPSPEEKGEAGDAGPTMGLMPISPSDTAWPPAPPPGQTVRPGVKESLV

As for `CC(C)c1noc2ncc(C(=O)c3ccccc3O)cc12` [HIMOP, (2-hydroxyphenyl)-(3-propan-2-yl-5-isoxazolo[5,4-b]pyridinyl)methanone], on NaV1.4, the “sensitivity of channel to compound” value is “completely resistant”. In test [1], the “effect on intracellular pH changes mediated by mOtop1, acidification” value is given as “increases intracellular pH changes” and the “effect on intracellular pH changes mediated by mOtop1, alkalinization” value is reported as “small but statistically significant increase in pHi; also recorded: increases intracellular pH changes; also recorded: slightly but significantly enhance”. Also, the “effect on pH 5.5-evoked mOtop2 currents” value at mouse Otop2 (mOtop2) is recorded as “did not affect”. Further, at KV3.1, the “sensitivity of channel to compound” value is reported as “completely resistant”.
For `Cc1ccc(C(=O)Nc2ccc3ccccc3c2)o1` [MFaN, 5-methyl-N-2-naphthyl-2-furamide], the inhibition ratio on NaV1.4 was 7.0%; at KV3.1, 15.2%. For the same compound, in test [1], the “effect on intracellular pH changes mediated by mOtop1, acidification” value is given as “increases intracellular pH changes”. Further, the “effect on intracellular pH changes mediated by mOtop1, alkalinization” value in test [1] is “no effect”. In addition, at mouse Otop2 (mOtop2), the “effect on pH 5.5-evoked mOtop2 currents” value is given as “did not affect”.
For the compound `Cc1cc(NC(=O)c2ccc(Br)o2)ccc1NC(=O)c1ccco1` [B2FAMP, 5-Bromo-N-[4-(2-furoylamino)-3-methylphenyl]-2-furamide], the “sensitivity of channel to compound” value at NaV1.4 is reported as “completely resistant”. In test [1], the “effect on intracellular pH changes mediated by mOtop1, acidification” value was “increases intracellular pH changes” and the “effect on intracellular pH changes mediated by mOtop1, alkalinization” value is on record as “no effect”. Also, the “effect on pH 5.5-evoked mOtop2 currents” value on mouse Otop2 (mOtop2) is listed as “did not affect”. Besides, at KV3.1, the “sensitivity of channel to compound” value is “completely resistant”.
